Laboratory results published in ChEMBL document CHEMBL1154566, “Quadranosides I-V, new triterpene glucosides from the seeds of Combretum quadrangulare” (2000).
Activity calls are given as the source filed them. No cut-off for these calls is given here.

Columns and labels:
Assay type in all cases: functional
Hepatocyte [1] = experiment: Hepatoprotective activity against mouse hepatocytes assessed as inhibition of D-galactosamine/TNFalpha-induced cell death at 25 uM after 18 hrs by MTT assay
In short: (§1)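 Primary cultured mouse hepatocytes in Williams' E medium with 10% calf serum, penicillin G, streptomycin, 100 µM dexamethasone and 50 ng/mL insulin, seeded at 10^5 cells/well and preincubated 2 h. The medium was then replaced with fresh medium holding 0.5 mM D-GalN plus test sample.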

Hepatocyte [2] = experiment: Hepatoprotective activity against mouse hepatocytes assessed as inhibition of D-galactosamine/TNFalpha-induced cell death at 50 uM after 18 hrs by MTT assay; in short: as §1
Hepatocyte [3] = experiment: Hepatoprotective activity against mouse hepatocytes assessed as inhibition of D-galactosamine/TNFalpha-induced cell death at 100 uM after 18 hrs by MTT assay; in short: as §1
Hepatocyte [4] = experiment: Hepatoprotective activity against mouse hepatocytes assessed as inhibition of D-galactosamine/TNFalpha-induced cell death at 200 uM after 18 hrs by MTT assay; in short: as §1

Row | Structure (SMILES) | inhibition at 25 µM (Hepatocyte [1]) [%] | inhibition at 50 µM (Hepatocyte [2]) [%] | inhibition at 100 µM (Hepatocyte [3]) [%] | inhibition at 200 µM (Hepatocyte [4]) [%] | Activity (Hepatocyte [1]) | Activity (Hepatocyte [2]) | Activity (Hepatocyte [3]) | Activity (Hepatocyte [4])
1 | C=C(C)[C@@H]1CC[C@]2(C(=O)O[C@@H]3O[C@H](CO)[C@@H](O)[C@H](O)[C@H]3O)CC[C@]3(C)[C@H](CC[C@@H]4[C@@]5(C)C[C@@H](O)[C@H](O)C(C)(C)[C@@H]5[C@H](O)C[C@]43C)[C@@H]12 [QUADRANOSIDE I] | 6.3 | 37.6 | 29.7 | 71.2 |  |  |  | 
2 | Oc1cc(O)c2c(c1)O[C@H](c1cc(O)c(O)c(O)c1)[C@@H](O)C2 [GALLOCATECHIN] |  | 19.7 | 30.3 | 33.5 |  |  |  | 
3 | C[C@@]1(CO)CC[C@]2(C(=O)O[C@@H]3O[C@H](CO)[C@@H](O)[C@H](O)[C@H]3O)CC[C@]3(C)C(=CC[C@@H]4[C@@]5(C)C[C@@H](O)[C@H](O)[C@@](C)(CO)[C@@H]5CC[C@]43C)[C@@H]2C1 [QUADRANOSIDE III] | 15.1 | 8 | 17.8 | 35.5 |  |  |  | 
4 | Oc1cc(O)c2c(c1)O[C@H](c1ccc(O)c(O)c1)[C@H](O)C2 [(-)-EPICATECHIN] |  | 38 | 58.1 | 98.9 |  |  |  | 
5 | C[C@H]1[C@H](C)CC[C@]2(C(=O)O[C@@H]3O[C@H](CO)[C@@H](O)[C@H](O)[C@H]3O)CC[C@]3(C)C(=CC[C@@H]4[C@@]5(C)C[C@@H](O)[C@H](O)[C@@](C)(CO)[C@@H]5CC[C@]43C)[C@H]12 |  |  |  |  | inactive | inactive | inactive | inactive
6 | CC1=C(C)[C@H]2C3=CC[C@@H]4[C@@]5(C)C[C@@H](O)[C@H](O)[C@@](C)(CO)[C@@H]5CC[C@@]4(C)[C@]3(C)CC[C@@]2(C(=O)O[C@@H]2O[C@H](CO)[C@@H](O)[C@H](O)[C@H]2O)CC1 |  | 8.3 | 25 | 15 |  |  |  | 
7 | CC1(C)CC[C@]2(C(=O)O[C@@H]3O[C@H](CO)[C@@H](O)[C@H](O)[C@H]3O)CC[C@]3(C)C(=CC[C@@H]4[C@@]5(C)C[C@@H](O)[C@H](O)[C@@](C)(CO)[C@@H]5CC[C@]43C)[C@@H]2[C@@H]1O [ARJUNGLUCOSIDE I] |  | 10.1 | 31.5 | 32.7 |  |  |  | 
8 | CC1=C2C3=CC[C@@H]4[C@@]5(C)C[C@@H](O)[C@H](O)[C@@](C)(CO)[C@@H]5[C@H](O)C[C@@]4(C)[C@]3(C)CC[C@@]2(C(=O)O[C@@H]2O[C@H](CO)[C@@H](O)[C@H](O)[C@H]2O)CC[C@H]1C [QUADRANOSIDE V] | 59.3 | 67.5 | 77.7 | 80.1 |  |  |  | 
9 | COc1cc(C2Oc3cc([C@H]4Oc5cc(O)cc(O)c5C(=O)[C@@H]4O)ccc3OC2CO)ccc1O (some centres undefined) [SILIBININ] | 38.1 | 61.2 | 96.5 | 70.8 |  |  |  | 
10 | CC1(C)CC[C@]2(C(=O)O)CC[C@]3(C)C(=CC[C@@H]4[C@@]5(C)C[C@@H](O)[C@H](O)[C@@](C)(CO)[C@@H]5CC[C@]43C)[C@@H]2[C@@H]1O [ARJUNGENIN] |  | 31.8 | 37 | 46.2 |  |  |  | 
11 | C=C(C)[C@@H]1CC[C@]2(C(=O)O[C@@H]3O[C@H](CO)[C@@H](O)[C@H](O)[C@H]3O)CC[C@]3(C)[C@H](CC[C@@H]4[C@@]5(C)C[C@@H](O)[C@H](O)[C@@](C)(CO)[C@@H]5[C@H](O)C[C@]43C)[C@@H]12 [QUADRANOSIDE II] | 32 | 40.9 | 46.1 | 83.6 |  |  |  | 
